For assay [1], the target named is HIV-1 integrase (IN) (Human immunodeficiency virus type 1 group M subtype B, UniProt P12497). The assay can be described thus: HTRF-based LEDGF/p75-dependent integration assay. It counts as biochemical. The note with it: for activity in the LEDGF/p75-dependent integration assay: at concentrations up to 100 μM. In outline:
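Homogeneous time-resolved fluorescence read-out of integration in the presence of LEDGF/p75. Reactions run in neutral buffer, so carboxylic acid test compounds are present as the carboxylate anion. The format is said to detect integrase inhibitors acting by different mechanisms.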
For orientation: TR-FRET usually uses a lanthanide donor and a delayed reading to cut background.

The target of assay [2] is A128T mutant HIV-1 IN (Human immunodeficiency virus type 1 group M subtype B, UniProt P12497, A1275T). The assay can be described thus: HTRF-based aberrant IN multimerization assay, A128T mutant IN. It counts as biochemical.
Assay [3] concerns the target HIV-1 IN (WT) (Human immunodeficiency virus type 1 group M subtype B, UniProt P12497). The assay can be described thus: biochemical.

By IC50 is commonly meant the concentration needed to halve the response being measured. High values mean weaker potency in that assay, low ones greater potency in that assay.

Consider `Cn1c(CC(OC(C)(C)C)C(=O)O)c(-c2ccccc2)c2ccccc21` (stereo not drawn) [Compound 10], for which, in assay [1], the IC50 was above 100 µM and the “activity in the LEDGF/p75-dependent integration assay” value was “failed to show any activity”.

Take `COc1ccc(-n2c(C(OC(C)(C)C)C(=O)O)c(C)c3ccccc32)cc1` (stereo not drawn) [Compound 15]: in assay [1], the IC50 is above 100 µM and the “activity in the LEDGF/p75-dependent integration assay” value is “failed to show any activity”.

As to `Cn1c(C(OC(C)(C)C)C(=O)O)c(-c2ccc3c(c2)CCCO3)c2ccccc21` (stereo not drawn) [Compound 5c], the values for the IC50 in assay [2] and in assay [3] were 16 ± 1.4 µM and 16.1 ± 2 µM, respectively.
